# Columns and labels:
# Malme-3M [1] = assay: Inhibition of cellular viability of Malme-3M cells; type: functional, Homo sapiens
# Malme-3M [2] = assay: Inhibition of basal ERK phosphorylation in Malme-3M cells; type: functional, Homo sapiens
# [3] = Clearance in presence of human hepatocytes; type: ADME, cell-based, Liver, Hepatocyte
# How it was run: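 Human hepatocytes (fresh or cryopreserved) diluted to 2 x 10⁶ viable cells/mL in supplemented Krebs-Henseleit buffer pH 7.3, mixed 1:1 with 2 µM compound working solution. Incubated at 37 °C, 5% CO₂, duplicates, one plate per timepoint. Quenched with labetalol internal standard and centrifuged; compound remaining measured by LC-MS/MS (ESI+, MRM).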
# [4] = Clearance in rat; type: ADME, organism-based; details: Sprague-Dawley, in vivo
# How it was run: (§1)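 Male Sprague Dawley rats (6-10 weeks) received IV 1 mg/kg (10% DMSO/90% saline) and PO 10 mg/kg (1% CMC/0.5% Tween 80). Serial tail-vein plasma was taken up to 24 h (IV) or 72 h (PO) and analysed by LC/MS/MS (9 ng/mL to 20 µg/mL). Parameters were calculated non-compartmentally.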
# [5] = Half life in rat at 1 mg/kg, iv; type: ADME, organism-based; design: dose 1 mg/kg, route intravenous; details: Sprague-Dawley, in vivo
# How it was run: (§2)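 Male Sprague Dawley rats (6-10 weeks), fed ad lib, dosed IV at 1 mg/kg (1 mg/mL in 10% DMSO/90% normal saline, 1 mL/kg). Tail-vein EDTA blood sampled 1, 5, 15, 30 min and 1, 2, 4, 8, 12, 24 h. Plasma analysed by LC/MS/MS after methanol protein precipitation, range 9 ng/mL to 20 µg/mL. Parameters derived by non-compartmental analysis.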
# Rattus norvegicus [6] = assay: AUC in rat at 10 mg/kg, po; type: ADME, organism-based, Sprague-Dawley, Plasma; design: dose 10 mg/kg, route oral; details: in vivo
# How it was run: (§3)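 Male Sprague Dawley rats (6-10 weeks) were given 10 mg/kg by oral gavage (2 mg/mL in 1% CMC/0.5% Tween 80, 5 mL/kg). Tail-vein EDTA blood was drawn at 15 and 30 min and 1, 2, 4, 8, 12, 24, 48, 72 h. Plasma was quantified by LC/MS/MS after methanol precipitation. Parameters came from non-compartmental analysis.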
# [7] = Aqueous solubility at pH 6.5; type: physicochemical
# How it was run: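 Thermodynamic shake-flask method: crystalline solid (0.5 mg, crystallinity confirmed by polarizing microscopy) in 0.5 mL 10 mM potassium phosphate, pH 6.5, swirled 24 h at room temperature. Filtered aliquots were quantified by HPLC-PDA against a calibration curve.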
# HT-29 [8] = assay: Inhibition of ERK phosphorylation in HT29 tumor bearing Ncr-nu/nu mice after 12 hrs at 10 mg/kg, po; type: functional; details: Mus musculus, HT-29, 12 h
# [9] = Half life in rat at 10 mg/kg, po; type: ADME, organism-based; design: dose 10 mg/kg, route oral; details: Sprague-Dawley, in vivo; how it was run: as §3
# HT-29 [10] = assay: Inhibition of ERK phosphorylation in HT29 tumor bearing NCr-nu/nu mice after 4 hrs at 10 mg/kg, po; type: functional; details: Mus musculus, HT-29, 4 h
# [11] = Oral bioavailability in rat; type: ADME, organism-based; details: Sprague-Dawley, in vivo; how it was run: as §1
# Rattus norvegicus [12] = assay: AUC in rat at 1 mg/kg, iv; type: ADME, organism-based, Sprague-Dawley, Plasma; design: dose 1 mg/kg, route intravenous; details: in vivo; how it was run: as §2
# [13] = Volume of distribution in rat; type: ADME, organism-based; details: Sprague-Dawley, in vivo, read-out: Vdss; how it was run: as §1
# [14] = molecular target: RAC-alpha serine/threonine-protein kinase (Homo sapiens) (UniProt P31749); assay: Inhibition of PKBa at 10 uM
# How it was run: (§4)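 Kinase panel run at Upstate (Dundee). Each compound was tested at 10 µM against each enzyme and reported as % inhibition.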
# [15] = molecular target: Mitogen-activated protein kinase 14 (Homo sapiens) (UniProt Q16539); assay: Inhibition of SAPK2a/p38 at 10 uM; how it was run: as §4
# [16] = molecular target: Mitogen-activated protein kinase 8 (Homo sapiens) (UniProt P45983); assay: Inhibition of JNK/SAPK1c at 10 uM; how it was run: as §4
# [17] = molecular target: Glycogen synthase kinase-3 beta (Homo sapiens) (UniProt P49841); assay: Inhibition of GSK3b at 10 uM; how it was run: as §4
# [18] = molecular target: cAMP-dependent protein kinase (PKA) (Homo sapiens) (UniProt P22694+P17612+P22612); assay: Inhibition of PKA at 10 uM; type: protein assay; how it was run: as §4
# [19] = molecular target: Mitogen-activated protein kinase 1 (Homo sapiens) (UniProt P28482); assay: Inhibition of MAPK2/ERK2 at 10 uM; how it was run: as §4
# [20] = molecular target: T1, Serine/threonine-protein kinase Chk1 (Homo sapiens) (UniProt O14757); assay: Inhibition of CHK1 at 10 uM; how it was run: as §4
# T1 sequence (whole entry): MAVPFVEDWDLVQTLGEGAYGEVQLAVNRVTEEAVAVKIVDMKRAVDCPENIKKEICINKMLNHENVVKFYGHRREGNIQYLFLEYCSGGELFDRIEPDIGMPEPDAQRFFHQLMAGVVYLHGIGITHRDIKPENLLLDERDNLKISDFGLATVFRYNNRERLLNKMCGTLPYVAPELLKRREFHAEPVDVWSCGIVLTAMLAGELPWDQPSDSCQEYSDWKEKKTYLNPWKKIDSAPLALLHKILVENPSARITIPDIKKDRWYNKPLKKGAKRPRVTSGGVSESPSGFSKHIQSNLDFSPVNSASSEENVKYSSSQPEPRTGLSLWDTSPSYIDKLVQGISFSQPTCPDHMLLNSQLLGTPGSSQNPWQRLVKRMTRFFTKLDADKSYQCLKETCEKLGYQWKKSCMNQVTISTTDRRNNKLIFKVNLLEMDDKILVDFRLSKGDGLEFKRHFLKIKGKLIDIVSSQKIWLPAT
# [21] = molecular target: T2, MAP kinase-activated protein kinase 5 (Homo sapiens) (UniProt Q8IW41); assay: Inhibition of PRAK at 10 uM; how it was run: as §4
# T2 sequence (whole entry): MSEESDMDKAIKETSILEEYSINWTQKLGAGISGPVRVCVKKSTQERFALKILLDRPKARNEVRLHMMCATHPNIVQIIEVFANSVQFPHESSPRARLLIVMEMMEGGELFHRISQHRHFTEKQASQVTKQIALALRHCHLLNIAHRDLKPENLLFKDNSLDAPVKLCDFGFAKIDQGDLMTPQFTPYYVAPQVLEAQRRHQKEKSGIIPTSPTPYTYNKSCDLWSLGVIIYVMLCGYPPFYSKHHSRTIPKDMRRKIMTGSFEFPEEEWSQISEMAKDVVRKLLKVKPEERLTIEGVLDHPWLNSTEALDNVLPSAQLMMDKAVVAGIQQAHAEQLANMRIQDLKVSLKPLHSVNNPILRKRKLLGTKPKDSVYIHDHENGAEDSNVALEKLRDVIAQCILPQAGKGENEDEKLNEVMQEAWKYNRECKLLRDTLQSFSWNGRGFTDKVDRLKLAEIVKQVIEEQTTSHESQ
# [22] = molecular target: Ribosomal protein S6 kinase (P70S6K) (Homo sapiens) (UniProt Q9UBS0+P23443); assay: Inhibition of p70 S6K at 10 uM; type: protein-complex assay; how it was run: as §4
# [23] = molecular target: Ribosomal protein S6 kinase alpha-1 (Homo sapiens) (UniProt Q15418); assay: Inhibition of MAPKAP-K1a at 10 uM; how it was run: as §4
# [24] = molecular target: Mitogen-activated protein kinase 11 (Homo sapiens) (UniProt Q15759); assay: Inhibition of SAPK2b/p38--beta-2 at 10 uM; how it was run: as §4
# [25] = molecular target: Protein kinase C alpha type (Homo sapiens) (UniProt P17252); assay: Inhibition of PKCa at 10 uM; how it was run: as §4
# [26] = molecular target: Casein kinase II (Homo sapiens) (UniProt P67870+P68400+P19784); assay: Inhibition of CK2 at 10 uM; type: protein-complex assay; how it was run: as §4
# [27] = molecular target: Dual specificity tyrosine-phosphorylation-regulated kinase 1A (Homo sapiens) (UniProt Q13627); assay: Inhibition of DYRK1a at 10 uM; how it was run: as §4
# [28] = molecular target: Tyrosine-protein kinase Lck (Homo sapiens) (UniProt P06239); assay: Inhibition of LCK at 10 uM; how it was run: as §4
# [29] = molecular target: MAP kinase-activated protein kinase 2 (Homo sapiens) (UniProt P49137); assay: Inhibition of MAPKAP-K2 at 10 uM; how it was run: as §4
# [30] = molecular target: Cyclin-dependent kinase 2/cyclin A (Homo sapiens) (UniProt P24941+P20248+P78396); assay: Inhibition of CDK2/cyclin A at 10 uM; type: protein-complex assay; how it was run: as §4
# [31] = molecular target: Ribosomal protein S6 kinase alpha-5 (Homo sapiens) (UniProt O75582); assay: Inhibition of MSK1 at 10 uM; how it was run: as §4
# [32] = molecular target: Rho-associated protein kinase 2 (Homo sapiens) (UniProt O75116); assay: Inhibition of ROCK 2 at 10 uM; how it was run: as §4
# [33] = molecular target: AMP-activated protein kinase, AMPK (Homo sapiens) (UniProt P54646+O43741+P54619+Q9UGJ0+Q9Y478+Q13131+Q9UGI9); assay: Inhibition of AMPK at 10 uM; type: protein-complex assay; how it was run: as §4
# [34] = molecular target: T3, Lymphokine-activated killer T-cell-originated protein kinase (Homo sapiens) (UniProt Q96KB5); assay: Inhibition of PBK at 10 uM; how it was run: as §4
# T3 sequence (whole entry): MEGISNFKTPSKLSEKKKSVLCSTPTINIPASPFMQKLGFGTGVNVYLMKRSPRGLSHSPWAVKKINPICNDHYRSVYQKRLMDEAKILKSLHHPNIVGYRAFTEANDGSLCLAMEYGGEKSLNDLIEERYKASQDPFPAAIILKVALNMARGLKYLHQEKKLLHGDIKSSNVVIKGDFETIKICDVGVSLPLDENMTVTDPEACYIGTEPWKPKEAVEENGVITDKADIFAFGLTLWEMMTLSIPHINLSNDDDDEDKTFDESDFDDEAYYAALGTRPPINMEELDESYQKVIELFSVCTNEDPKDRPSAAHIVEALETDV
# Sequence of Mitogen-activated protein kinase 11 (Homo sapiens) (Q15759 whole entry): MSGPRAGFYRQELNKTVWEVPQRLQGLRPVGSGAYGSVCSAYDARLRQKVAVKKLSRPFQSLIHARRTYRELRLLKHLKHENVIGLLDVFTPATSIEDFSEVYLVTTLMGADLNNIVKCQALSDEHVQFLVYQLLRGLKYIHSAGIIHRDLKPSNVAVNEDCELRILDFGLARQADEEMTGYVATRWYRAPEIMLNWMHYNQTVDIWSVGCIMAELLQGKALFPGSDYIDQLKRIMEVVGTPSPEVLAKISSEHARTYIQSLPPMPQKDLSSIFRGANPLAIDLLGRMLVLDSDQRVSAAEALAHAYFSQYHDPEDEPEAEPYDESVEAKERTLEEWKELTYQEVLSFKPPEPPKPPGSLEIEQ
# Sequence of Ribosomal protein S6 kinase alpha-1 (Homo sapiens) (Q15418 whole entry): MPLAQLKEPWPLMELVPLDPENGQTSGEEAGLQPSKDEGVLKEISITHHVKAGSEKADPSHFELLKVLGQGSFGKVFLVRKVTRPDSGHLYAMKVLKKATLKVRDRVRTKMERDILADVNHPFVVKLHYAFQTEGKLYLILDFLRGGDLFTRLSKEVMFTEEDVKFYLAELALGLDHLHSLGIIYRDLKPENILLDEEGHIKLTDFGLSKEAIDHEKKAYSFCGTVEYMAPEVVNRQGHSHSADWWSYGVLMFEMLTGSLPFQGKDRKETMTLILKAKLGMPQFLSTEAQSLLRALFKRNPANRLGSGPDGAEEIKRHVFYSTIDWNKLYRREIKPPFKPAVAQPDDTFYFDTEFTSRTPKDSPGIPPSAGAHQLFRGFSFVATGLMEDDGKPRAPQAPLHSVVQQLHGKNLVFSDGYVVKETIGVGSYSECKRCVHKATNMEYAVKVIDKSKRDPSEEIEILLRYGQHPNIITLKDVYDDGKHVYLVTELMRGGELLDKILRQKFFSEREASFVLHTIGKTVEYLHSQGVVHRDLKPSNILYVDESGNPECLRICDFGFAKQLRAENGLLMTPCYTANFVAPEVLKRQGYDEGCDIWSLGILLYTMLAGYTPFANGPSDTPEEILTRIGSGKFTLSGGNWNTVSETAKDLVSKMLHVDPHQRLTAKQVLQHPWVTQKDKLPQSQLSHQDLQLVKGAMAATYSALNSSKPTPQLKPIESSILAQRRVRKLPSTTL
# Sequence of Ribosomal protein S6 kinase alpha-5 (Homo sapiens) (O75582 whole entry, looked up): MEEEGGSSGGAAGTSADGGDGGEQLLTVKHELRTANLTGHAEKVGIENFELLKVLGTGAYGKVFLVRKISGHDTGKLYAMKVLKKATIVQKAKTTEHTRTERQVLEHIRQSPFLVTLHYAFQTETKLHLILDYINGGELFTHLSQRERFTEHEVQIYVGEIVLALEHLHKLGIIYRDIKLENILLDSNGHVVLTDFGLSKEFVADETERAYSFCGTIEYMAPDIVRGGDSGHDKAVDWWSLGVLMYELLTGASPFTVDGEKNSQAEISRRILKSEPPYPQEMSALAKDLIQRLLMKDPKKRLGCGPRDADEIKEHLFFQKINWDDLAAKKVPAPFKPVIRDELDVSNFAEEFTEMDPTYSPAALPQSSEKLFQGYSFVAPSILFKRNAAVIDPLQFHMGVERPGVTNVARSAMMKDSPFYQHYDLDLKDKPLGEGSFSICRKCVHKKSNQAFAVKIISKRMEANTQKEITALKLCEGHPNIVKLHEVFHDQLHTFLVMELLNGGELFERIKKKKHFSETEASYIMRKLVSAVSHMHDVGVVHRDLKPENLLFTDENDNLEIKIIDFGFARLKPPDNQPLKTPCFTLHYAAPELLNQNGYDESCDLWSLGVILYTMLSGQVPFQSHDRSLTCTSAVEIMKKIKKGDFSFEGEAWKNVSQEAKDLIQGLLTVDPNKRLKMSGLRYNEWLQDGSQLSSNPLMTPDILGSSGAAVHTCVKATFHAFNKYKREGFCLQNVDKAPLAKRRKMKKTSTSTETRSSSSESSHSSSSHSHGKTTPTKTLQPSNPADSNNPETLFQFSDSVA
# Sequence of RAC-alpha serine/threonine-protein kinase (Homo sapiens) (P31749 whole entry): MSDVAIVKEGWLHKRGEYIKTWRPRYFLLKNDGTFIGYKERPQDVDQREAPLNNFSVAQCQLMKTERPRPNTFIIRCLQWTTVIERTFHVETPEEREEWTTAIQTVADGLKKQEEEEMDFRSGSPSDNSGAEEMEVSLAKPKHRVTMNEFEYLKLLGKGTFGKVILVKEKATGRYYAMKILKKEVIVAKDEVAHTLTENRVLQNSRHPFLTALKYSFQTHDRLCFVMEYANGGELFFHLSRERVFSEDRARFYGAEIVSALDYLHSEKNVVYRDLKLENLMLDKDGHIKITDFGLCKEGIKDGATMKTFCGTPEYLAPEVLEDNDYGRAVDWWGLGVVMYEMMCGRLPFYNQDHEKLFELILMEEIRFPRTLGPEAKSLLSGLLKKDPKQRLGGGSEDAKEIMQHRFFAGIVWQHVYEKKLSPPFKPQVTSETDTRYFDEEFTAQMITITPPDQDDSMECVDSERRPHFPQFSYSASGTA
# Sequence of Rho-associated protein kinase 2 (Homo sapiens) (O75116 whole entry, looked up): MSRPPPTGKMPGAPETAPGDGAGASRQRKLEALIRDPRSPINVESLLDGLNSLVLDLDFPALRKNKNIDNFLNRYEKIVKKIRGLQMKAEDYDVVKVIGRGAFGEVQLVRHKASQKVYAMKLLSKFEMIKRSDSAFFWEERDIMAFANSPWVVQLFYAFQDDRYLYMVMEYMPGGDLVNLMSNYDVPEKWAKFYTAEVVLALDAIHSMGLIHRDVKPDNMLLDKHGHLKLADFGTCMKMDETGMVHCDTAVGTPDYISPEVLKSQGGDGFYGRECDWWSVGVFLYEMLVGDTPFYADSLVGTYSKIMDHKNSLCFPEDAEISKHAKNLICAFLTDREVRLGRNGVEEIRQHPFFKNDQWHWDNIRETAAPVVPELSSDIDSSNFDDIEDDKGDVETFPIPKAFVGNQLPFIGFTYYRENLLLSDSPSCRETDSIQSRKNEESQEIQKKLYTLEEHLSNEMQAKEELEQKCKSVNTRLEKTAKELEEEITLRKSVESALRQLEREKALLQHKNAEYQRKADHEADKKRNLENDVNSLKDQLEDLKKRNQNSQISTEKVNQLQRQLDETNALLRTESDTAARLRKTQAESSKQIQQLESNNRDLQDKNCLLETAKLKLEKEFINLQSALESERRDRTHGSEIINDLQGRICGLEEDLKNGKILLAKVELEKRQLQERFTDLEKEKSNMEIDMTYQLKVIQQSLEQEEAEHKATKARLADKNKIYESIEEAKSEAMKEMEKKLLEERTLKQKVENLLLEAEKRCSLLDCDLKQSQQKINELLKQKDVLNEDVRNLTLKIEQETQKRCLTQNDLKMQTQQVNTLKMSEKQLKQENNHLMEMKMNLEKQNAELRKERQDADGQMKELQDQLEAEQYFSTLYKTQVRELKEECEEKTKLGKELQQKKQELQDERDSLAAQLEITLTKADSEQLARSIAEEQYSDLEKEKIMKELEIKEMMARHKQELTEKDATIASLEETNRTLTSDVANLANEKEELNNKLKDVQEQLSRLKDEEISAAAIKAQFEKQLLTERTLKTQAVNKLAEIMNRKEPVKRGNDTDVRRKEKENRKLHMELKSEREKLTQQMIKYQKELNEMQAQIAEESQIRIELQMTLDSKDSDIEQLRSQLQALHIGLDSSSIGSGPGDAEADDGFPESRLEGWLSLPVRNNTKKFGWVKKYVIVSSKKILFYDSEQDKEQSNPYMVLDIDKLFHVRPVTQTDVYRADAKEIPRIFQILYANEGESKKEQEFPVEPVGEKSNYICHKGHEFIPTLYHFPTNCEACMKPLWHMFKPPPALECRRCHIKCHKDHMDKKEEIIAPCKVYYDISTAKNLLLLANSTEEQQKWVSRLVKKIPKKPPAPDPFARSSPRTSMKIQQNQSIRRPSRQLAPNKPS
# Sequence of Glycogen synthase kinase-3 beta (Homo sapiens) (P49841 whole entry, looked up): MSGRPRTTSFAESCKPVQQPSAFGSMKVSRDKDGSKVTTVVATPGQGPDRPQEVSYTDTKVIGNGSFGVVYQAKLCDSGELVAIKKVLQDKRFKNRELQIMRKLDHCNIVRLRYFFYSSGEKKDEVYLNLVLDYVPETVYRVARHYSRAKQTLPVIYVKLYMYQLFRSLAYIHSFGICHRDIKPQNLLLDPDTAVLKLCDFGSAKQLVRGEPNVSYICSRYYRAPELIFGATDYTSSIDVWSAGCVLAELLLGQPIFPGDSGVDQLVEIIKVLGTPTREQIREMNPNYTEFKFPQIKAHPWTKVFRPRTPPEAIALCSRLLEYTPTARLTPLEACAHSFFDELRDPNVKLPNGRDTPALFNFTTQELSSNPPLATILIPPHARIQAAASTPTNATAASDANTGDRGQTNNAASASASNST
structure (smiles),measurement,setting,value
Cn1cc(C(=O)NOCCO)c(Nc2ccc(Br)cc2F)c(Cl)c1=O,Activity,Malme-3M [1],175 nM
same,Activity,Malme-3M [2],26 nM
O=C(NOCCO)c1cnc(Cl)c(Cl)c1Nc1ccc(Br)cc1F,Activity,Malme-3M [1],>5000 nM
same,Activity,Malme-3M [2],>10000 nM
Cn1cc(C(=O)NOCCO)c(Nc2ccc(Br)cc2F)c(F)c1=O,Activity,Malme-3M [1],115 nM
same,Activity,Malme-3M [2],22 nM
Cn1cc(C(=O)NOCCO)c(Nc2ccc(Br)cc2F)cc1=O,Activity,Malme-3M [1],460 nM
same,Activity,Malme-3M [2],73 nM
Cn1cc(C(=O)NOCC2CC2)c(Nc2ccc(Br)cc2F)cc1=O,Activity,Malme-3M [1],165 nM
same,Activity,Malme-3M [2],26 nM
Cn1cc(C(=O)NO)c(Nc2ccc(Br)cc2F)c(F)c1=O,Activity,Malme-3M [1],860 nM
same,Activity,Malme-3M [2],18 nM
CONC(=O)c1cn(C)c(=O)c(F)c1Nc1ccc(Br)cc1F,Activity,Malme-3M [1],145 nM
same,Activity,Malme-3M [2],22 nM
Cn1cc(C(N)=O)c(Nc2ccc(Br)cc2F)c(F)c1=O,CLhep predicted,[3],9 mL/min/kg
same,clearance,[4],5.7 mL/min/kg
same,half-life,[5],1.8 h
same,AUC,Rattus norvegicus [6],23000 ng·h/mL
same,solubility,[7],26 µg/mL
same,Activity,Malme-3M [1],48 nM
same,inhibition in vivo at 10 mg/kg,HT-29 [8],50%
same,Activity,Malme-3M [2],7.1 nM
same,half-life,[9],11 h
same,inhibition in vivo at 10 mg/kg,HT-29 [10],> 80%
same,bioavailability,[11],100%
same,AUC,Rattus norvegicus [12],2500 ng·h/mL
same,Vd,[13],0.8 L/kg
COc1ncc(C(=O)NOCCO)c(Nc2ccc(Br)cc2F)c1Cl,Activity,Malme-3M [1],>5000 nM
same,Activity,Malme-3M [2],>10000 nM
CCONC(=O)c1cn(C)c(=O)c(F)c1Nc1ccc(Br)cc1F,inhibition,[14],6%
same,inhibition,[15],10%
same,inhibition,[16],15%
same,CLhep predicted,[3],2 mL/min/kg
same,clearance,[4],0.7 mL/min/kg
same,half-life,[5],6 h
same,inhibition,[17],21%
same,inhibition,[18],14%
same,inhibition,[19],7%
same,inhibition,[20],13%
same,inhibition,[21],18%
same,inhibition,[22],13%
same,AUC,Rattus norvegicus [6],138000 ng·h/mL
same,inhibition,[23],6%
same,inhibition,[24],9%
same,inhibition,[25],6%
same,inhibition,[26],4%
same,inhibition,[27],12%
same,inhibition,[28],19%
same,inhibition,[29],15%
same,half-life,[9],12 h
same,bioavailability,[11],58%
same,inhibition,[30],25%
same,AUC,Rattus norvegicus [12],24100 ng·h/mL
same,inhibition,[31],7%
same,Vd,[13],0.4 L/kg
same,inhibition,[32],4%
same,inhibition,[33],8%
same,inhibition,[34],-1%
Cn1cc(C(=O)NCC2CC2)c(Nc2ccc(Br)cc2F)c(F)c1=O,Activity,Malme-3M [1],>5000 nM
same,Activity,Malme-3M [2],1206 nM
Cn1cc(C(=O)NOCC2CC2)c(Nc2ccc(Br)cc2F)c(F)c1=O,Activity,Malme-3M [1],22 nM
same,Activity,Malme-3M [2],3.4 nM
Cn1cc(C(=O)O)c(Nc2ccc(Br)cc2F)c(F)c1=O,Activity,Malme-3M [1],>5000 nM
same,Activity,Malme-3M [2],>10000 nM
Cc1c(Nc2ccc(Br)cc2F)c(C(=O)NOCC2CC2)cn(C)c1=O,Activity,Malme-3M [1],46 nM
same,Activity,Malme-3M [2],7.5 nM
Cn1cc(C(=O)NOCC2CC2)c(Nc2ccc(Br)cc2F)c(Cl)c1=O,Activity,Malme-3M [1],195 nM
same,Activity,Malme-3M [2],27 nM
CNC(=O)c1cn(C)c(=O)c(F)c1Nc1ccc(Br)cc1F,Activity,Malme-3M [1],405 nM
same,Activity,Malme-3M [2],68 nM
